PubChem BioAssay AID651628 (The Scripps Research Institute Molecular Screening Center, 2012)
Active and inactive are the calls of the source.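 Rule for the calls: active = at least one off-target enzyme showing weaker fluorescent probe labeling in any proteome panel; inactive = no off-target enzyme affected in any panel.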

tested on: Soluble Proteome; test: anti-target inhibition in MCF7 proteome, late-stage follow-up, selectivity assay for PAD4 inhibitor project, cell lysate, gel-based fluorescence, soluble and membrane fractions (AID 651628); settings: CA-Rh gel-based ABPP, anti-target count, at 10 µM, hits give high values
Summary of the method: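 Material: MCF7 cell proteome, soluble or membrane fraction | Medium: DPBS | Doses: Compound at 10 or 50 µM | Schedule: Compound 1 h, probe 1 h, 25 °C | Measured by: SDS-PAGE separation with in-gel fluorescence scanning of labelled bands | Control set: DMSO-only reference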

Number of anti-targets, inactive:
NC1=CC(=O)c2ccc(-c3cccc(C(=O)O)n3)nc2C1=O 0
COC1=C(N)C(=O)c2ncccc2C1=O 0
COC(=O)c1cccc(-c2ccc3c(n2)C(=O)C(N)=CC3=O)n1 0
O=C1C(O)=C(O)C(=O)c2ncccc21 0
COC(=O)c1nc(C(=O)OC)c(NC(C)=O)c(-c2ccccc2Br)c1C 0
COC1=C(N)C(=O)c2nc(-c3nc(C(=O)O)c(C)c(-c4ccc(OC)c(OC)c4O)c3N)ccc2C1=O 0
COC1=C(Br)C(=O)c2nc(-c3ccccn3)ccc2C1=O 0
NC1=CC(=O)c2cccnc2C1=O 0
COC(=O)c1cccc(-c2ccc3c(n2)C(=O)C(Br)=CC3=O)n1 0
NC1=CC(=O)c2ccc(-c3ccccn3)nc2C1=O 0

Number of anti-targets, active:
O=C1C=C(Br)C(=O)c2ncccc21 > 5
COC1=C(I)C(=O)c2nc(C#N)ccc2C1=O > 5
COC1=C(Br)C(=O)c2ncccc2C1=O > 5
COC1=CC(=O)c2nc(C#N)ccc2C1=O > 5
